# Where a SMILES comes first, the peptide text is derived from it. [ ]: non-standard residue; d: D form. pT = C[C@@H](OP(=O)(O)O)[C@H](N)C(=O)O; pS = N[C@@H](COP(=O)(O)O)C(=O)O
# Legend:
# [1] = test system: truncated version of βarr2; assay: HDX-MS profile of truncated βarr2 upon co-incubation with C7pp; set-up: species or system Rattus norvegicus; conditions: truncated βarr2 lacking residues 357–410; data not shown
# rat βarr2 = rat βarr2 (Rattus norvegicus, UniProt P29067); assay: Isothermal titration calorimetry of C7pp binding to full-length βarr2; conditions: 298 K, 20 mM Tris-HCl pH 8.0, 200 mM NaCl
# Chain of rat βarr2 (P29067 whole entry): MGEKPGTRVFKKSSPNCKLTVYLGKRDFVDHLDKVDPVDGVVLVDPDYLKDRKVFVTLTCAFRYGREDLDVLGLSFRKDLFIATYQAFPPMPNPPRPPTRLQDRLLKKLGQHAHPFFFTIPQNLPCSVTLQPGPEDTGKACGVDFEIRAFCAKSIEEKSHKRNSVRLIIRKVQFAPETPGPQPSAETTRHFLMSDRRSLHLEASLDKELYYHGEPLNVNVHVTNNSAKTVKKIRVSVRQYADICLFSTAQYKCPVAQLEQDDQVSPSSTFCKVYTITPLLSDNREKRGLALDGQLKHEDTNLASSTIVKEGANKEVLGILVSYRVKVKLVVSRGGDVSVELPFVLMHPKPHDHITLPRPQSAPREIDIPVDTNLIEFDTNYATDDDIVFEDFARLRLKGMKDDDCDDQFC
# How it was run: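 Rat βarr2 (1–410 WT), expressed in E. coli BL21(DE3)pLysS, in 20 mM Tris-HCl pH 8.0, 200 mM NaCl at 100 μM or 30 μM in the cell, degassed at 295 K. Titration at 298 K: 2.5 μL of C7pp ([…] syringe solution) injected every 200 s with gentle stirring. Binding constant and stoichiometry fitted from the titration curve; n = 3 independent experiments.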
# βarr2 = assay: HDX-MS profile of βarr2 upon C7pp binding; set-up: species or system Rattus norvegicus; conditions: 100 μM βarr2, 500 μM peptide, 1 h at room temperature
# [2] = biological target: Rattus norvegicus wild-type β-arrestin 2 (βarr2 1-410) (Rattus norvegicus) (UniProt P29067); assay: ITC
# Chain of Rattus norvegicus wild-type β-arrestin 2 (βarr2 1-410) (Rattus norvegicus) (P29067 whole entry, the tested form may be a part): as the sequence (P29067 whole entry) above
Compound,HDX profile of truncated βarr2 upon co-incubation [1],binding behaviour (ITC) (rat βarr2),HDX-MS: helix formation in the finger loop (βarr2),Kd [2] [µM]
CC[C@H](C)[C@H](N)C(=O)N[C@@H](Cc1ccccc1)C(=O)N[C@@H](CCCCN)C(=O)N[C@@H](Cc1ccc(O)cc1)C(=O)N[C@@H](COP(=O)(O)O)C(=O)N[C@@H](C)C(=O)N[C@@H](CCCCN)C(=O)N[C@H](C(=O)NCC(=O)N[C@@H](CC(C)C)C(=O)N[C@H](C(=O)N[C@@H](CCCCN)C(=O)N[C@@H](CC(C)C)C(=O)N[C@H](C(=O)N[C@@H](CC(=O)O)C(=O)O)[C@@H](C)CC)[C@@H](C)OP(=O)(O)O)[C@@H](C)OP(=O)(O)O [C7pp] (H-IFKY[pS]AK[pT]GL[pT]KLID-OH; N-terminus and C-terminus assumed),did not change upon co-incubation with C7pp,monophasic binding with βarr2,did not indicate a helix formation in the finger loop,–
CXCR7 phosphopeptide (C7pp),–,–,–,3.08
